According to ChEMBL document CHEMBL1158578, “Phloroglucinols from the argentine ferns Elaphoglossum gayanum and E. piloselloides” (2010):

Tests used:
Format in all cases: functional
Biomphalaria peregrina [1] = assay: Molluscicidal activity against Biomphalaria peregrina after 24 hrs
In short: (§1)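 Snails (Biomphalaria peregrina) exposed for 24 h to test samples at 50, 20, 10, 5 and 2.5 ppm, with 21 snails per concentration. Mortality was recorded as a percentage. LD50 and LD90 were calculated from the mortality data by probit analysis. CuSO4 at 10 ppm served as the positive control, alongside an untreated control.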

Biomphalaria peregrina [2] = assay: Molluscicidal activity against Biomphalaria peregrina assessed as mortality at 10 ppm after 24 hrs; in short: as §1
Biomphalaria peregrina [3] = assay: Molluscicidal activity against Biomphalaria peregrina assessed as mortality at 2.5 ppm after 24 hrs; in short: as §1
Biomphalaria peregrina [4] = assay: Molluscicidal activity against Biomphalaria peregrina assessed as mortality at 5 ppm after 24 hrs; in short: as §1

## CCCC(=O)C1=C(O)C(C)(CC=C(C)C)C(O)=C(Cc2c(O)c(O)cc(OC)c2C(=O)CCC)C1=O (stereo not given) [ELAPHOPILOSIN D]
Biomphalaria peregrina [1]
  LD90: 22.8 µM
Biomphalaria peregrina [1]; Biomphalaria peregrina, 24 h, read-out: LD50 (the source's name)
  LC50: 14.4 µM
Biomphalaria peregrina [2]
  Activity: 81%
Biomphalaria peregrina [3]
  Activity: 10%
Biomphalaria peregrina [4]
  Activity: 24%
